Results on 1 compound are retold here after ChEMBL document CHEMBL1127592, “Synthesis and SAR studies of novel triazolopyrimidine derivatives as potent, orally active angiotensin II receptor antagonists” (J Med Chem, 1994).

For assay [1], the system named is Rattus norvegicus. Description: Compound at a dose of 1 mg/kg was administered orally and evaluated for change in mean arterial blood pressure in renal artery ligated hypertensive rats. Type of assay: functional. Conditions: route oral. In short, it runs like this: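 Male CD Sprague-Dawley rats (250-270 g), left renal artery ligated under ketamine (100 mg/kg ip); catheterized for direct recording 2-3 days before test. Single oral gavage, 3-7 rats/group. MAP recorded before and for 16 h after dosing; value is maximal MAP decrease, mean ± SEM; decrease under 15 mmHg counted as no effect.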

For assay [2], the target named is T1, Type-2 angiotensin II receptor (Rattus norvegicus, UniProt P35351).
T1 sequence (P35351 whole entry): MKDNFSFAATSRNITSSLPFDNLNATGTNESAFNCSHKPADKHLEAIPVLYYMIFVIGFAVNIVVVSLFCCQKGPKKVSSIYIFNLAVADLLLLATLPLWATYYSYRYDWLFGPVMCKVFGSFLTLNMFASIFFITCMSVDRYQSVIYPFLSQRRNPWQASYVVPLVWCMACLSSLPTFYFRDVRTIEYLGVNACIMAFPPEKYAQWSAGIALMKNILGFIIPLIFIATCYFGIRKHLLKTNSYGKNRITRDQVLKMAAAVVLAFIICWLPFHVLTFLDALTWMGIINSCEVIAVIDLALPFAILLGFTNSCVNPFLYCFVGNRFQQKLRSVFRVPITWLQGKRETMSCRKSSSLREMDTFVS
The experiment in a line: In vitro binding affinity against angiotensin-2 (AT-2) receptor in rat adrenal. Put shortly: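 Rat adrenal membranes (25-40 μg protein) in Tris-HCl 50 mM, MgCl2 5 mM, 0.25% BSA, pH 7.2, with 0.2 nM [125I]Sar1-Ile8-AII and drug at 10^-9 to 10^-4 M, 60 min, 25 °C. 20 mM DTT included or omitted to separate AT1 and AT2 binding. Nonspecific binding with 1 μM AII; filtration. IC50 by log-logit, Ki by LIGAND; one experiment in triplicate.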

In assay [3] the target is T2, Type-1 angiotensin II receptor B (Rattus norvegicus, UniProt P29089).
T2 sequence (P29089 whole entry): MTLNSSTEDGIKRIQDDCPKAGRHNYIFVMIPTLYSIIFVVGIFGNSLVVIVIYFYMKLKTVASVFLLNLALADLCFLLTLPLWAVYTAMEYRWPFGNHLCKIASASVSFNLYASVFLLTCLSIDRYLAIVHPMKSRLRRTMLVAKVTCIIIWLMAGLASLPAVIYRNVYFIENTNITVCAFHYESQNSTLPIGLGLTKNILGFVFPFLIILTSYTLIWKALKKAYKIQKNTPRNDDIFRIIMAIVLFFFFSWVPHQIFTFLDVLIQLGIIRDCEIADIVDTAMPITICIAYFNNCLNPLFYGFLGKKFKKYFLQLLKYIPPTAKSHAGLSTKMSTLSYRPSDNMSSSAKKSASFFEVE
The experiment in a line: Displacement of [125I]-Sar1-Ile8-A II from rat adrenal Angiotensin-1 (AT-1) receptor. On the technique in general: Displacement assays read how much labelled ligand stays bound in the presence of the test substance.

In assay [4] the test system is Rattus norvegicus. Description: Compound at a dose of 10 mg/kg was administered orally and evaluated for change in systolic arterial blood pressure in renal artery ligated hypertensive rats. Conditions: route oral. Type of assay: functional. In short, it runs like this:
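Conscious male CD Sprague-Dawley rats (250-270 g) with left renal artery ligated several days earlier under ketamine. Single oral gavage, 3-8 rats/group. Systolic pressure by indirect tail-cuff sphygmomanometry before and 3 h post-dose; change reported as SAP decrease at 3 h, mean ± SEM.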

A word on the Ki: it is the equilibrium dissociation constant of an inhibitor or competing ligand from its target. A higher Ki goes with a looser hold on the target.

For the compound `CCCc1nc(C)n2[nH]c(=O)nc2c1Cc1ccc(-c2ccccc2-c2nnn[nH]2)cc1`, the “Change in blood pressure” value was -39.6 mmHg in the assay with Rattus norvegicus [1] and -92.2 mmHg in the assay with Rattus norvegicus [4]. Further, the figures for the Ki in assay [2] and in assay [3] were 79.2 µM and 0.024 µM, respectively.
